Measurements reported in ChEMBL document CHEMBL2169869, “Assay and inhibition of diacylglycerol lipase activity” (Bioorg Med Chem Lett, 2012).
Activity calls are given as the source filed them. The calls are words filed in the database; no cut-off is given here.

Tests used:
[1] = molecular target: T1, Diacylglycerol lipase-alpha (Homo sapiens) (UniProt Q9Y4D2); assay: Inhibition of human DAGLalpha expressed in HEK293T cell membrane using [14C]SAG substrate at 10 uM using JZL184 pretreated protein in detergent free solution by […]; type: cell-based; conditions: HEK-293T
T1 sequence (whole entry): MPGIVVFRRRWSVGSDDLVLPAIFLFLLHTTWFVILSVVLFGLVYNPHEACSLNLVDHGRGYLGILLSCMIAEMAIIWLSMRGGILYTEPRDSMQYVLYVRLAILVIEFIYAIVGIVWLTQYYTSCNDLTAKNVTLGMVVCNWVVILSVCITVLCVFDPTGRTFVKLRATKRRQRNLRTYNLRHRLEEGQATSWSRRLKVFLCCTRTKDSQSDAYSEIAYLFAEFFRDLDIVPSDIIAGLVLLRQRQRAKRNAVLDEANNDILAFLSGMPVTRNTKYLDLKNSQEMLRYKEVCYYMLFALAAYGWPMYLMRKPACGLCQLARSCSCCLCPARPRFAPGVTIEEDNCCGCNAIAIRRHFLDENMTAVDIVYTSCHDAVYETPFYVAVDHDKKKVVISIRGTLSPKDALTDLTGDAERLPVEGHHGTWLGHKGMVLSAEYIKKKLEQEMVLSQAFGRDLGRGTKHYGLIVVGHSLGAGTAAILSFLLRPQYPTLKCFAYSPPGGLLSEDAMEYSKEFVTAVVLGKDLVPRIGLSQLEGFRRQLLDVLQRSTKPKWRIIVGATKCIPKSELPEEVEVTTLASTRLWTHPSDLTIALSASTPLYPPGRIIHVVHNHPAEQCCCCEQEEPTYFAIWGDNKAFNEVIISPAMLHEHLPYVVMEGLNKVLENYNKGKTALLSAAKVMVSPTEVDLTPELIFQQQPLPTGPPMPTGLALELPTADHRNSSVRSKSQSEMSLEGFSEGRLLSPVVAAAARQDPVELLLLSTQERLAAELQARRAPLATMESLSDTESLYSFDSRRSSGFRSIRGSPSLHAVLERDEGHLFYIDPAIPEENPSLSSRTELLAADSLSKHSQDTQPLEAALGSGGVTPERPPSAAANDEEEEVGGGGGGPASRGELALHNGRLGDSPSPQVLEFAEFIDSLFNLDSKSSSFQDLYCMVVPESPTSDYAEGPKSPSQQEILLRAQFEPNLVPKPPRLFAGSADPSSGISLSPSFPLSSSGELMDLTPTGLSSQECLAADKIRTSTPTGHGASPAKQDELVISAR

[2] = molecular target: T2, Fatty-acid amide hydrolase 1 (Rattus norvegicus) (UniProt P97612); assay: Inhibition of rat histidine tagged FAAH expressed in Escherichia coli at 10 uM by coumarin ester substrate fluorescence assay
T2 sequence (whole entry): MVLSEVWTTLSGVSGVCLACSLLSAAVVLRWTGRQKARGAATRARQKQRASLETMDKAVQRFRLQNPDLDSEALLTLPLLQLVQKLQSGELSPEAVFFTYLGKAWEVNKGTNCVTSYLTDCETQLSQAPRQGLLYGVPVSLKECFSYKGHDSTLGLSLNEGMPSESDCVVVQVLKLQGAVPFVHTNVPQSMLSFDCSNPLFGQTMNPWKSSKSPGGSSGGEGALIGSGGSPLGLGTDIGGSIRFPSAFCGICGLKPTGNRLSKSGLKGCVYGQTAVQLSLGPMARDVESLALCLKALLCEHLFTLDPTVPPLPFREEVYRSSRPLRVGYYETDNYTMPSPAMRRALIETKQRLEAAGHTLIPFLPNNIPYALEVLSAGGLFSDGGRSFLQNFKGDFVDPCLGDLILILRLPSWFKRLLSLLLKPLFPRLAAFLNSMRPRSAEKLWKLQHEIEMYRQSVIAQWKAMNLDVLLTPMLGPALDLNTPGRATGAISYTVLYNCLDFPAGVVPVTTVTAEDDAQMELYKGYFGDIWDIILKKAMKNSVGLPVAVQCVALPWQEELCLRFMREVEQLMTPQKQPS

[3] = molecular target: T3, Monoglyceride lipase (Homo sapiens) (UniProt Q99685); assay: Inhibition of human N-terminal histidine tagged full length MAGL expressed in Escherichia coli at 10 uM by coumarin ester substrate fluorescence assay
T3 sequence (whole entry): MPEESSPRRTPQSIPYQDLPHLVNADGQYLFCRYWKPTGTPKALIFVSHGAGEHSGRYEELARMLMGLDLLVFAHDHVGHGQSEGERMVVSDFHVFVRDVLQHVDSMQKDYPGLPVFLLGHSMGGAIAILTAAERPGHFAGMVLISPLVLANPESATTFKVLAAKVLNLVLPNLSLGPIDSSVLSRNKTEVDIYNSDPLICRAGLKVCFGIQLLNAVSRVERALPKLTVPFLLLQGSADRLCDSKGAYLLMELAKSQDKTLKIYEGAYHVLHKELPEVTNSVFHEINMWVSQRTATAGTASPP

[4] = molecular target: T1, Diacylglycerol lipase-alpha (Homo sapiens); assay: Inhibition of human DAGLalpha expressed in HEK293T cell membrane using [14C]SAG substrate at 10 uM in detergent free solution by […]; type: cell-based; conditions: HEK-293T
[5] = species: Sus scrofa; assay: Inhibition of porcine pancreatic lipase type 2 at 10 uM by FRET assay
[6] = tested on: Bacteria; assay: Inhibition of bacterial lipoprotein lipase at 10 uM by FRET assay
[7] = molecular target: T4, Diacylglycerol lipase-alpha (Homo sapiens, UniProt Q9Y4D2); assay: Inhibition of human DAGLalpha
T4 sequence (Q9Y4D2 whole entry): T1 sequence (whole entry)

[8] = molecular target: T5, Fatty-acid amide hydrolase 1 (Rattus norvegicus, UniProt P97612); assay: Inhibition of rat histidine tagged FAAH expressed in Escherichia coli by coumarin ester substrate fluorescence assay
T5 sequence (P97612 whole entry): T2 sequence (whole entry)

[9] = molecular target: T1, Diacylglycerol lipase-alpha (Homo sapiens); assay: Inhibition of human DAGLalpha expressed in HEK293T cell membrane using [14C]SAG substrate at 10 uM in detergent free solution by scintillation counting based radio-TLC assay; conditions: HEK-293T
[10] = molecular target: T6, Diacylglycerol lipase-alpha (Mus musculus) (UniProt Q6WQJ1); assay: Inhibition of mouse DAGLalpha expressed in HEK293T cell membrane using [14C]SAG substrate at 10 nM by scintillation counting based radio-TLC assay; type: cell membranes; conditions: HEK-293T
T6 sequence (whole entry): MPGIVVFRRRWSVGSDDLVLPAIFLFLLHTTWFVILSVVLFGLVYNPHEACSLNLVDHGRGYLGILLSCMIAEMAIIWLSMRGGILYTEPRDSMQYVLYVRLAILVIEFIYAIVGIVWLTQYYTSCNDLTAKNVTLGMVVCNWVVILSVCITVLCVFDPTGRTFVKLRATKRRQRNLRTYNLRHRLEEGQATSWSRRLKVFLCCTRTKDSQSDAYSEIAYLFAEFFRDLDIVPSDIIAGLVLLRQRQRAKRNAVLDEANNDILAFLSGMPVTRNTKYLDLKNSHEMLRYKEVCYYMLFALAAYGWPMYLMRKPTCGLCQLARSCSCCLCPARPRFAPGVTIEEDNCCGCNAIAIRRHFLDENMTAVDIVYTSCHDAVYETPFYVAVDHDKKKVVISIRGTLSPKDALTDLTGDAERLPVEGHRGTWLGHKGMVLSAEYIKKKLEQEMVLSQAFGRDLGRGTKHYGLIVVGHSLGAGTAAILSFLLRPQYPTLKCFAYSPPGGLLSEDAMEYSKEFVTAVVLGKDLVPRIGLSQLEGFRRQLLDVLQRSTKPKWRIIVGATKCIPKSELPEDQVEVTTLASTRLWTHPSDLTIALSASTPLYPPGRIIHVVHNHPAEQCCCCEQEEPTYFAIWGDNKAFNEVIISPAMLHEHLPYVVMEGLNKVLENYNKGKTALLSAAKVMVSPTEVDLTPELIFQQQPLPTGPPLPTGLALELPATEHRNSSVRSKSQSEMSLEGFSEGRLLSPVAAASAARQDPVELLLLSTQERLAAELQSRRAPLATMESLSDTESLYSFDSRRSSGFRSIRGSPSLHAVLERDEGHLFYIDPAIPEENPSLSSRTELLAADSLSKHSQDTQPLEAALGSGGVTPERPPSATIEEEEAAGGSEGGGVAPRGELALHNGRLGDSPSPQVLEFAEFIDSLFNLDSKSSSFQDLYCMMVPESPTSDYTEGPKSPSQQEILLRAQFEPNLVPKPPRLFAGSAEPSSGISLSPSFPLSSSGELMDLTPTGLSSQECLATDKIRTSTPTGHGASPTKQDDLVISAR

[11] = molecular target: T1, Diacylglycerol lipase-alpha (Homo sapiens); assay: Inhibition of human DAGLalpha expressed in HEK293T cell membrane using [14C]SAG substrate at 10 uM in detergent free solution using JZL184 pretreated protein by scintillation counting based radio-TLC assay; type: cell membranes; conditions: HEK-293T
How it was run: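 Same hDAGLα radio-TLC as above: Tris/CaCl2 pH 7.4, 15 min inhibitor preincubation at 37 °C, 20 μM [14C]SAG for 20 min at 37 °C, TLC with phosphorimaging, activity as (2-AG+AA)/total label.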

[12] = molecular target: T1, Diacylglycerol lipase-alpha (Homo sapiens); assay: Inhibition of human DAGLalpha expressed in HEK293T cell membrane using [14C]SAG substrate at 10 uM in presence of 0.05% Triton X-100 by […]; type: cell-based; conditions: HEK-293T
[13] = molecular target: T1, Diacylglycerol lipase-alpha (Homo sapiens); assay: Inhibition of human DAGLalpha expressed in HEK293T cell membrane using [14C]SAG substrate at 10 uM in presence of 0.05% Triton X-100 by scintillation counting based radio-TLC assay; type: cell membranes; conditions: HEK-293T
How it was run: (§1)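 Sonicated HEK293T protein (100 μg) in 50 mM Tris pH 7.4 with 10 mM CaCl2. Inhibitor in DMSO (10% DMSO standard) preincubated 15 min at 37 °C. [14C]SAG was added to 20 μM final for 20 min at 37 °C, with Triton X-100 where the line states it. Quenched with 2:1 CHCl3/MeOH. Silica TLC in CHCl3/MeOH/NH4OH 86:14:0.75, then 12 h phosphorimaging. Activity = (2-AG+AA)/(2-AG+AA+SAG). Background-subtracted; n=1–2.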

[14] = molecular target: T1, Diacylglycerol lipase-alpha (Homo sapiens); assay: Inhibition of human DAGLalpha expressed in HEK293T cell membrane using [14C]SAG substrate at 10 uM in presence of 0.015% Triton X-100 by scintillation counting based radio-TLC assay; type: cell membranes; conditions: HEK-293T; how it was run: as §1
[15] = molecular target: T6, Diacylglycerol lipase-alpha (Mus musculus); assay: Inhibition of mouse DAGLalpha expressed in HEK293T cell membrane using [14C]SAG substrate at 10000 nM by scintillation counting based radio-TLC assay; type: cell membranes; conditions: HEK-293T
[16] = molecular target: T2, Fatty-acid amide hydrolase 1 (Rattus norvegicus); assay: Inhibition of rat histidine tagged FAAH expressed in Escherichia coli at 1 uM by coumarin ester substrate fluorescence assay
[17] = molecular target: T3, Monoglyceride lipase (Homo sapiens); assay: Inhibition of human N-terminal histidine tagged full length MAGL expressed in Escherichia coli at 100 nM by coumarin ester substrate fluorescence assay

| SMILES | inhibition [1] [%] | inhibition [2] [%] | inhibition [3] [%] | inhibition [4] [%] | inhibition [5] [%] | inhibition [6] [%] | IC50 [7] [nM] | IC50 [8] [nM] | inhibition [9] | inhibition [10] | inhibition [11] [%] | inhibition [12] [%] | inhibition [13] [%] | inhibition [14] [%] | inhibition [15] [%] | inhibition [16] [%] | inhibition [17] [%] |
| --- | --- | --- | --- | --- | --- | --- | --- | --- | --- | --- | --- | --- | --- | --- | --- | --- | --- |
| O=C(NCCCCCCNC(=O)ON=C1CCCCC1)ON=C1CCCCC1 | 40 | 95 | 22 | 70 | 78 | < 0 | 65000 | 2240 | 30% | – | – | – | – | – | – | – | – |
| O=C(N[C@H]1COC1=O)OCc1ccccc1 | 7 | 10 | 13 | 17 | < 0 | < 0 | – | – | inactive | inactive | < 0 | – | – | – | – | – | – |
| CCCCCCCCCCCCCC1CC(=O)O1 (racemic) | – | 10 | 4 | 14 | 38 | < 0 | – | – | – | – | – | 72 | 25 | 45 | < 0 | – | – |
| CCCCCCC[C@@H]1OC(=O)[C@H]1CCCCCC (racemic) | 69 | 79 | 55 | – | 96 | 67 | – | – | – | – | – | – | – | 37 | – | – | – |
| CCCCCCC[C@H]1OC(=O)[C@H]1CCCCCC (racemic) | 65 | 94 | 100 | – | 94 | 33 | – | – | – | – | – | – | – | 25 | – | 13 | 66 |
| O=S(=O)(F)Cc1ccccc1 [PHENYLMETHYLSULFONYLFLUORIDE] | – | – | – | – | – | < 0 | – | 833 | – | inactive | – | – | – | – | – | – | – |
